High-throughput results as filed in PubChem BioAssay.
Insulin prom inh: TRM-6 insulin promoter activity inhibition; TRM-6 cells (human fetal islet line), insulin promoter-eGFP reporter, imaging; reporter expression induced with tamoxifen; inhibition, % at 2 µM; 130,000 compounds, 0.9% hits;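 active = inhibition above the mean plus 3 SD, with well images judged a real hit on visual review, cut at about 60% in these data, passing the limit was not always enough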
MT stabilize HCS: microtubule stabilization, imaging screen. HeLa tubulin immunostaining HCS, 24 h; share of cells brighter than vehicle mean+2SD. % tubulin-high responders, % at 10 µM. 200,000 compounds, 0.83% hits;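 active = plate Z-score above 3 for both tubulin-high and condensed-nucleus cell shares, with cell loss under 80%, at 10 µM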;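 also: anti alpha tubulin signal scored within the nucleus-defined area of each cell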
b-catenin transl: modulators of beta-catenin nuclear translocation; HeLa beta-catenin nuclear translocation, immunofluorescence imaging; nuclear translocation activity, % at 5 µM; 190,000 compounds, 0.3% hits; AID 1665;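 active = nuclear translocation activity above 50% at 5 µM, with a well cell count of 50 or more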;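 also: per-cell ratio of nuclear to cytoplasmic median beta-catenin stain intensity; plate controls were DMSO negative control for no effect and GSK-3 inhibitor IX positive control for full effect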
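Signal – beta-catenin immunofluorescence imaging with DAPI · Test system – human HeLa cell line · Dosing – 5 µM primary single dose, 0.1% DMSO, 0.02–20 µM confirmation series · Measure – % activation, nuclear-to-cytoplasmic median beta-catenin signal ratio per cell · Incubation – 24 h compound exposure at 37°C, 5% CO2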
ROMK mod: modulates human ROMK potassium channel activity; B-score at 10 µM; AID 1918; Tet-inducible ROMK, thallium flux fluorescence; actives lie on both sides; 130,000 compounds, 2% hits; P48048;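 active = signal ratio slope over the read window, or its plate-corrected B-score, at least 3 SD from the plate mean, either direction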;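 also: B-score of the F/F0 ratio slope over 7 to 12 s after thallium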
Target sequence (P48048 whole entry, looked up): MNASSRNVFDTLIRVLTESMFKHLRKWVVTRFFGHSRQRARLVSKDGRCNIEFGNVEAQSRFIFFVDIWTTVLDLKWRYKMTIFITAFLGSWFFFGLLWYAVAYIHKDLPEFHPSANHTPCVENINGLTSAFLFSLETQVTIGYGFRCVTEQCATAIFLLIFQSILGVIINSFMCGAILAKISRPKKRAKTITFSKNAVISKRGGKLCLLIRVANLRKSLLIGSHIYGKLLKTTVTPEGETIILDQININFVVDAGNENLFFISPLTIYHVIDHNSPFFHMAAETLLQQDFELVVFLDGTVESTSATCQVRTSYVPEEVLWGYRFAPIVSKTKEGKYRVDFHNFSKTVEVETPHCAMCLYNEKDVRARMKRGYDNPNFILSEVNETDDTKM
HSV augment: HSV replication enhancement; HSV replication augmentation in cells, fold increase; maximum fold increase; 220,000 compounds, 0.005% hits; AID 1956; in the data active = maximum fold increase above about 1.5; tested in PC3 cells
Starred values were filed as active, the others as inactive; i = inactive; nt = not tested or not shown. Rows were chosen to be rich in hits. Some 2.4% of all compounds tested hit in one or more screens of this group.

SMILES	Insulin prom inh	MT stabilize HCS	b-catenin transl	ROMK mod	HSV augment
O=C(Cn1nnc2ccccc21)N/N=C/c1ccco1	nt	8.1	0.6	nt	i
Cc1ccc(Oc2ccc(S(=O)(=O)N3CCOCC3)cc2C(N)=O)c(-n2nc3ccccc3n2)c1	45.5	27.4*	-0.5	nt	i
COc1ccc2nc3oc(C(=O)N4CCN(c5cccc(C(F)(F)F)c5)CC4)cc3cc2c1	35.7	12.8*	19.2	0.828	i
CCn1cc(/C=N/NS(=O)(=O)c2ccc(OC)cc2)c(C)n1	-27.5	1.6	nt	-0.146	i
CCOc1ccccc1NC(=O)C(OC(=O)C1CC1)c1ccccc1 (stereo unspecified)	nt	nt	0.5	nt	i
Cc1ccc(S(=O)(=O)N2CCN(C(=O)N3CCOCC3)C2c2ccc(N(C)C)cc2)cc1 (stereo unspecified)	-91.1	3.3	-1.1	1.43	i
CCn1c(CCCc2ccc(OC)c(C)c2)n[nH]c1=S	nt	1.9	-0.7	-0.326	i
CC1CCCC(C)N1/N=C/C=C/c1ccccc1[N+](=O)[O-] (stereo unspecified)	nt	5.9	2.5	-1.1	i
O=C(O)c1ccc(-c2ncc[nH]2)cc1	80.0*	2.6	-2.5	0.771	i
Cc1ccc(NC(=O)C(=O)NNC(=O)c2cccs2)cc1	16.7	1.3	0.3	2.94*	i
CC(C)(C)Nc1nc(Cl)nc(NC(C)(C)C)n1	-6.9	1.6	2.7	nt	i
COc1ccc(/C=C(\C#N)c2n[nH]c(Cn3cncn3)n2)cc1	nt	2.5	-2.4	0.198	i
COc1ccc(NC(=O)CSc2ccc3c4c(cccc24)C(=O)c2ccccc2-3)cc1	-110.7	14.5	nt	nt	nt
CCOc1ccc(N(C(=O)CNC(=O)c2cccs2)C(C(=O)NCC2CCCO2)c2ccc(OC)c(OC)c2)cc1 (stereo unspecified)	5.0	2.7	0.3	-0.077	i
O=C(NN(CC(O)COc1ccccc1)CC(O)COc1ccccc1)c1ccccc1 (stereo unspecified)	nt	nt	1.8	nt	i
Cc1cc(C(=O)NCCN2C(=O)S/C(=C\c3cccs3)C2=O)ccc1[N+](=O)[O-]	-3.2	3.7	nt	-0.0281	i
C#CCOC(=O)Nc1cccn(Cc2c(Cl)cccc2Cl)c1=O	nt	51.4*	5.7	0.223	i
CCOc1ccc2c(c1)-c1c(ssc1=S)C(C)(C)N2C(=O)c1ccco1	7.1	13.4	67.8*	0.948	i
Cn1cc(-c2nc3ccccc3[nH]2)c2ccccc21	100.0*	4.9	nt	-0.0113	i
Cn1c(-c2ccc(F)cc2)cnc1NCc1cccc(F)c1	-30.8	14.5*	38.1	nt	i
COc1ccc2c(c1)-c1nc(/N=C/c3ccc(O)cc3)sc1CC2	76.9*	2.0	2.8	-0.854	nt
COc1cc(/C=N/OCC(=O)Nc2ccc(OC(F)F)cc2)ccc1OCc1ccccc1	23.3	17.2*	3.7	-0.68	i
CCN1C(=O)/C(=C/c2cc(C)n(C)c2C)SC1=Nc1ccc(OC)cc1	-27.0	4.1	nt	0.648	i
COc1ccc(-c2nnn(CCC(=O)O)n2)cc1	-31.4	2.0	-0.3	0.638	i
COc1ccc(N2CCc3c(C)nc(SC)nc32)cc1	nt	16.6*	-1.6	-0.534	i
SMILES	Insulin prom inh	MT stabilize HCS	b-catenin transl	ROMK mod	HSV augment
CCc1ccc(/C=N/NC(=O)c2cc(C3CC3)nc3ccc(Br)cc23)s1	35.2	20.0*	-1.5	1.05	i
CCN(CC)S(=O)(=O)c1ccc(C)c(NC(=S)N2CCN(Cc3ccc4c(c3)OCO4)CC2)c1	31.6	7.3	1.9	0.0796	i
CC(=O)NN1C(=O)/C(=C/c2ccc(Br)o2)SC1=S	-21.7	4.5	nt	nt	i
Fc1cccc2sc(Nc3nnc(-c4ccco4)o3)nc12	30.2	4.0	-0.1	5.09*	i
O=C(Nc1ccc(Cl)cc1C(=O)NCC1CCCO1)c1ccc(Cl)cc1Cl (stereo unspecified)	nt	4.4	0.5	nt	i
O=C(CSc1nc2ccccc2n1S(=O)(=O)c1ccccc1)N1CCCCC1	-21.1	3.2	-1.2	nt	i
CCN1C(=O)/C(=C/c2ccc(C)s2)SC1=Nc1ccc(OC)cc1	nt	33.0*	4.6	0.475	i
CC(=O)c1cccc(S(=O)(=O)NCCC(=O)O)c1	nt	4.2	-4.3	-1.19	i
Cc1ccc(-n2c(=O)cc(N3CC(C)OC(C)C3)[nH]c2=O)cc1 (stereo unspecified)	11.8	2.3	-1.2	0.755	i
NNC(=O)CN1CCN(c2ncc(C(F)(F)F)cc2Cl)CC1	18.5	2.1	0.3	-0.281	i
